# Hit rate of the full screen: of about 370,000 compounds, about 1,200 (0.32%) were called active.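 How the source made its calls: active means inhibition above the mean of all tested compounds plus 3 SD, set per campaign (cut at about 25% in these data); inactive means the rest.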 For the sample, actives were picked, then their nearest neighbours and some compounds at random.
# Molecular target: Tyrosyl-DNA phosphodiesterase 2 (Homo sapiens) (UniProt O95551)
# Assay: blockers of TDP2 phosphodiesterase activity – biochemical, epi absorbance, recombinant enzyme, primary screen (AID 720702);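 further: 0% = DMSO with enzyme and 100% = buffer with substrate but no TDP2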
# Details: recombinant TDP2, T5PNP hydrolysis, p-nitrophenol absorbance 415 nm; at 12.8 µM; stronger effect = higher value
# In short: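 System – recombinant human TDP2 · Quantity – TDP2 enzyme at 120 nM final · Doses – single concentration, 12.8 µM nominal, with 1% DMSO · Incubation – 2 h at 37 °C · Measured by – epi absorbance of p-nitrophenol freed from T5PNP by hydrolysis · Read-out – % inhibition relative to enzyme-containing and enzyme-free wells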
# Tyrosyl-DNA phosphodiesterase 2 (Homo sapiens), sequence (O95551 whole entry, looked up): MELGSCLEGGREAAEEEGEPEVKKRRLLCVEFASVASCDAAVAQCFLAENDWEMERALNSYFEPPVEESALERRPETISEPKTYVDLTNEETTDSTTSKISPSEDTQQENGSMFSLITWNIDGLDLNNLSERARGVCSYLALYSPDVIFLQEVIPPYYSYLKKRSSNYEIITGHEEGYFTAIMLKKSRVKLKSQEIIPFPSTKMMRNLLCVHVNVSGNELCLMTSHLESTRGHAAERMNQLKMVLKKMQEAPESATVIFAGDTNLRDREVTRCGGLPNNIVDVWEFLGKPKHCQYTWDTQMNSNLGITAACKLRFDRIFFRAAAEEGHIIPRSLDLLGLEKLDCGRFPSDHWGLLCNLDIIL
row,SMILES,inhibition
1,COc1cccc(NC(=O)[C@H](Cc2c[nH]c3ccccc23)NC(=O)[C@@H]2Cc3ccccc3CN2)c1,-6.32% (inactive)
2,O=C(NCCCCO)C(F)(F)C(F)(F)C(F)(F)C(=O)NCCCCO,-4.23% (inactive)
3,O=C(COC(=O)CCc1c[nH]c2ccccc12)Nc1cccc(Cl)c1,9.41% (inactive)
4,CN(C)C(=O)N1CCN(C(=O)[C@@H](Cc2ccccc2)NC(=O)[C@H]2O[C@@H](n3ccc(N)nc3=O)[C@H](O)[C@@H]2O)CC1,8.58% (inactive)
5,CC(C)(C)N(Cc1ccccc1)C(=O)COC(=O)CCc1c[nH]c2ccccc12,-14.4% (inactive)
6,CCc1cc(=O)oc2cc(OCC(=O)N3CCCc4ccccc43)ccc12,6.19% (inactive)
7,COC(=O)[C@]12C[C@H](CC(=O)NCc3cccs3)C(=O)N(CCc3ccc(OC)c(OC)c3)C1=C[C@H](C(C)C)O[C@@H]2C1CC1,3.66% (inactive)
8,O=S(=O)(c1ccc2c(c1)OCCCO2)N1CCN(S(=O)(=O)c2c(F)cccc2F)CC1,-13.6% (inactive)
9,O=C(NCCCc1ccccc1)[C@H](Cc1ccccc1)NC1(C(=O)NCCc2c[nH]c3ccccc23)CCC1,2.05% (inactive)
10,NC(=O)c1ccsc1NC(=O)COC(=O)COc1ccc(C=O)cc1,2.52% (inactive)
11,Cc1cc(OCC(=O)Nc2nccs2)c2c(C)c(C)c(=O)oc2c1,0.03% (inactive)
12,Nn1cnnc1N/N=C/c1cc([N+](=O)[O-])c(Cl)cc1Cl,39.5% (active)
13,COC(=O)[C@]12C[C@H](CC(=O)NCCCN3CCCC3=O)C(=O)N(CCc3ccc(OC)c(OC)c3)C1=C[C@H](COCc1ccccc1)O[C@@H]2C,5.78% (inactive)
14,CC1(OC(=O)C2CCCC2)C(=O)C=C2C=C(c3ccc(C#N)cc3)OC=C2C1=O (stereo not drawn),0.49% (inactive)
15,Fc1ccc2nc(COCc3nc4ccc(F)cc4[nH]3)[nH]c2c1,-1.58% (inactive)
16,COC1=C(N2CCOCC2)C(=O)c2ccccc2C1=O,36.8% (active)
17,Cc1cccc(C(=O)OCC(=O)Nc2sccc2C(N)=O)c1C,-12.7% (inactive)
18,CC(C)N1C(=O)C2C(C(=O)NC3CCCCC3)C3C=CC2(O3)C1C(=O)NC1CCCC1 (stereo not drawn),3.15% (inactive)
19,N[C@@H](Cc1ccccc1)C(=O)N1CCC[C@@H]1C(=O)N1CCC2CCN(S(=O)(=O)c3ccccc3)CC21 (stereo partly drawn),2.14% (inactive)
20,COc1cc(/C=C/C(=O)n2cnc3ccccc32)cc(OC)c1OC,-7.12% (inactive)
21,O=C1C(Cl)=C(Oc2ccccc2)C(=O)c2ccccc21,3.22% (inactive)
22,Clc1ccc(-n2c(COc3ccccc3)nnc2SCc2nc3ccccc3[nH]2)cc1,-3.9% (inactive)

row,SMILES,inhibition
1,CCN(CC)CCCNC(=O)CCn1nc(-c2ccc(Cl)cc2)ccc1=O,-8.35% (inactive)
2,COc1ccccc1CCNC(=O)C(=O)NCCC1CCCCN1S(=O)(=O)c1cccs1 (stereo not drawn),-2.28% (inactive)
3,CSc1ccccc1OCc1cc(C(=O)N(C)CCc2c(C)n[nH]c2C)no1,6.82% (inactive)
4,Oc1ccc(N=Cc2sc3ccccc3c2Cl)cc1,28.4% (active)
5,CCCNC(=O)CCn1cc(-c2ccc(OC)cc2)nc1CCN,-1.08% (inactive)
6,CCN(CC)CCCC(C)n1c2nc(=O)[nH]c(=O)c-2nc2cc(Cl)ccc21 (stereo not drawn),24.6% (active)
7,COc1ccc(S(=O)(=O)N2CCOCC2)c(C)c1C,0.48% (inactive)
8,O=C(NC1=CC(=O)c2ccccc2C1=O)c1ccccc1,44.5% (active)
9,CCOC(=O)c1ccc(Nc2cc3ccccc3c(=O)[nH]2)cc1,44.6% (active)
10,CC1=NN(C(=O)Cc2ccc(C)cc2)C(O)(c2cccnc2)C1 (stereo not drawn),-0.61% (inactive)
11,C=CCn1c(=S)sc2c(=O)[nH]c(C)nc21,0.69% (inactive)
12,Cc1cc(S(=O)(=O)NC2CCCCC2)ccc1OCC(=O)NCc1cccnc1,-6.47% (inactive)
13,O=C(NCc1ccccc1)[C@H]1CCCN1C(=O)[C@@H]1CCCN1C(=O)c1ccc(Cl)cc1Cl,-1.81% (inactive)
14,Cc1cc2nc3c(=O)[nH]c(=O)nc-3n(C[C@H](O)[C@H](O)[C@H](O)CO)c2cc1C,3.4% (inactive)
15,CCOc1ccc(Oc2c(Cl)cnn(-c3ccc(C)cc3)c2=O)cc1,-6.6% (inactive)
16,COc1cc(CCC(=O)OCC(=O)Nc2cccc(S(N)(=O)=O)c2)cc(OC)c1OC,-0.17% (inactive)
17,C=C(C)C#CC(Cc1ccccc1)N(CC1CC1)/C(N)=N/C(=O)OCc1ccccc1 (stereo not drawn),4.08% (inactive)
18,O=C1C(=O)N(Cc2ccc(-c3ccsc3)cc2)c2ccc(OC(F)(F)F)cc21,3.8% (inactive)
19,COc1ccc(CSc2nnc(SCC(=O)Nc3ccccc3C(F)(F)F)s2)cc1,-0.45% (inactive)
20,CC1=C(C(=O)N(C(C)C)C(C)C)CC(CC(=O)NCCCCc2ccccc2)C(=O)N1CCC1=CCCCC1 (stereo not drawn),-5.04% (inactive)
21,Cc1cc(C)c(S(=O)(=O)c2ccc(F)cc2C)c(=O)[nH]1,8.26% (inactive)
22,Cc1ccc(OCCCCN2CCCCC2)c(Br)c1,5.22% (inactive)

row,SMILES,inhibition
1,COc1cc(NC(=O)COC(=O)c2ccc([N+](=O)[O-])s2)cc(OC)c1OC,31.6% (active)
2,O=C(C1CCCN1S(=O)(=O)c1ccccc1)N1CCc2ccccc2C1 (stereo not drawn),-6.17% (inactive)
3,COc1ccc(S(=O)(=O)/N=C2\C=C(NS(=O)(=O)c3ccccc3)C(=O)c3ccccc32)cc1,36.1% (active)
4,COc1ccc(-c2csc(Nc3ccc(O)cc3)n2)cc1,26.4% (active)
5,COc1cc(NC(=S)NNC(=O)CC(C)C)c(OC)cc1Cl,8.52% (inactive)
6,CCCCCCCCCCCCCCCC(=O)OC/C=C(C)/C=C/C=C(C)/C=C/C1=C(C)CCCC1(C)C,2.56% (inactive)
7,O=c1oc2ccccc2c(CNc2ccccc2)c1[N+](=O)[O-],40.8% (active)
8,CCOC(=O)c1ccc(NC2Nc3cc(C)nn3S2)cc1 (stereo not drawn),26.6% (active)
9,C=C(C)CNC(=O)c1ccc(OC2CCN(C(=O)COC)CC2)cc1,-0.83% (inactive)
10,COc1ccc(C(=O)C(C)OC(=O)c2cccc(S(=O)(=O)Nc3c(C)n(C)n(-c4ccccc4)c3=O)c2)cc1 (stereo not drawn),-13.4% (inactive)
11,COC(=O)c1cc(S(=O)(=O)N2CCN(C(=O)C3CCCO3)CC2)cn1C (stereo not drawn),-2.33% (inactive)
12,C=CCN1C(=O)[C@H](CC(=O)N2CCN(C(=O)OCC)CC2)[C@@]2(C(=O)OCC)CCCC=C12,4.51% (inactive)
13,CCOc1ccc(N(CC(=O)Nc2c(C)n(C)n(-c3ccccc3)c2=O)S(=O)(=O)c2ccc(Cl)s2)cc1,-6.34% (inactive)
14,CCN(CC(=O)NCc1cccs1)c1nnnn1-c1ccccc1,-4.19% (inactive)
15,COc1ccc(C(=O)OCCN2CCN(C3CN(Cc4cn(Cc5ccccc5F)nn4)S(=O)(=O)C3)CC2)cc1OC (stereo not drawn),11.2% (inactive)
16,COc1ccc(N(CC(=O)Nc2cc(OC)cc(OC)c2)S(=O)(=O)c2c(C)n[nH]c2C)cc1,10.8% (inactive)
17,COc1ccc(C2C(C#N)=C(N)Oc3n[nH]c(C)c32)cc1CN1CCN(c2ccc(F)cc2)CC1 (stereo not drawn),2.94% (inactive)
18,O=S(=O)(Nc1ccc(O)c2ccccc12)c1ccc(OC(F)(F)F)cc1,46.3% (active)
19,COc1ccccc1CN1CCN(C(c2ccccc2)c2ccccc2)CC1,25.9% (active)
20,O=C1c2ccccc2-c2ncnc3c(N4CCOCC4)cc(N4CCOCC4)c1c23,-13.8% (inactive)
21,N#C/C(C(=O)N1CCOCC1)=C1/SC(Cc2ccc(F)cc2)C(=O)N1c1ccccc1 (stereo not drawn),2.43% (inactive)
22,CSc1nnc(-c2ccncc2)n1CCCN1CCCC1=O,3.44% (inactive)

row,SMILES,inhibition
1,O=C(CN1CCN(c2cccc(Cl)c2)CC1)Nc1ccc(S(=O)(=O)N2CCOCC2)cc1,-4.18% (inactive)
2,CCC[C@H]1C(=O)CC[C@@]23CCCN2C(=O)CCC[C@@H]13,2.8% (inactive)
3,COc1ccc2c(c1)C(C)=CC(C)(C)N2C(=O)CNCc1ccc2c(c1)OCO2,4.77% (inactive)
4,CC(=O)Nc1ccc(S(=O)(=O)NC(C)C(=O)OCCOc2ccc(F)cc2)cc1 (stereo not drawn),3.48% (inactive)
5,CCCCCCCCc1c(O)nc(-n2[nH]c(C)c(CCO)c2=O)[nH]c1=O,41.6% (active)
6,Cc1nc2c(C(=O)NCc3cccs3)cnn2c(C)c1Cc1ccc(F)cc1,6.37% (inactive)
7,COc1ccccc1CN1CCN(Cc2cc(OC)c(OC)cc2OC)CC1,19% (inactive)
8,Cc1ccc(S(=O)(=O)N(CCCN(C)C)Cc2ccc3c(c2)OCO3)cc1,3.37% (inactive)
9,CC1=C2C(=O)OC(c3ccoc3)C2(C)CCC1 (stereo not drawn),-14.5% (inactive)
10,Cc1cc(C)c(OCCN2CC(C)OC(C)C2)c(Br)c1 (stereo not drawn),30.7% (active)
11,Nc1c(NCCc2ccccc2)c2ccccc2oc1=O,-16.4% (inactive)
12,Cc1ccc(C)c(OCCC(=O)OCC(=O)N2CCN(c3ccccc3)CC2)c1,-10.4% (inactive)
13,O=C(Cn1ncc2c3ccccc3n(Cc3ccccc3)c2c1=O)NCCCN1CCOCC1,12.7% (inactive)
14,Cc1ccc(S(=O)(=O)NNC(=S)NC(C)(C)C)cc1,0.38% (inactive)
15,CCOc1c(Br)cc(/C=C2\C(=O)N(CCC#N)N=C2C)cc1OC,59.9% (active)
16,CCOC(=O)N1CCC(NC(=O)Cc2cn(C)c3ccccc23)CC1,-2.66% (inactive)
17,c1ccc(Cc2cc[n+](Cc3ccccc3)cc2)cc1,6.8% (inactive)
18,COC(CNC(=O)[C@H](Cc1ccccc1)NC1(C(=O)NC2CCCCC2)CCCCC1)OC,-1.87% (inactive)
19,CCCCNC(=O)C[C@@H]1C(=O)N(CCc2ccc(Cl)cc2)C2=CCCC[C@]21C(=O)OCC,8.61% (inactive)
20,CC1CCCCC1NC(=O)c1cc(=O)[nH]c2ccccc12 (stereo not drawn),6.87% (inactive)
21,CN1c2ccc(C=O)c3c(C=O)ccc(c23)N(C)C1(C)C,48.6% (active)
22,CCOC(=O)N1CCC(c2cc(=O)n(-c3ccccc3)[nH]2)CC1,79.4% (active)
